Biological target: CHO-CHOP luciferase reporter, UPR activation, luminescence
Assay: activators of CHOP-driven apoptotic UPR arm, SAR follow-up, CHO-CHOP cells, luciferase luminescence, set 3 (AID 602434)
In short: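 system = CHO cell line stably carrying CHOP-driven luciferase reporter | incubation = 16-18 h seeding, 6 h treatment at 37 °C | technique = Steady-Glo luminescence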

Row | Structure (SMILES) | EC50 [µM]
1 | CC1CCN(S(=O)(=O)c2ccc(NC(=O)c3ccc([N+](=O)[O-])o3)cc2)CC1 | 0.761
2 | CC1(C)CCN(S(=O)(=O)c2ccc(NC(=O)c3ccc([N+](=O)[O-])o3)cc2)CC1 | 0.765
3 | O=C(Nc1ccc(S(=O)(=O)N2CCC(F)CC2)cc1)c1ccc([N+](=O)[O-])o1 | 0.435
4 | O=C(Nc1ccc(S(=O)(=O)N2CCC(Cl)CC2)cc1)c1ccc([N+](=O)[O-])o1 | 0.785
5 | CC(C)(C)C1CCN(S(=O)(=O)c2ccc(NC(=O)c3ccc([N+](=O)[O-])o3)cc2)CC1 | 0.652
6 | O=C(Nc1ccc(S(=O)(=O)N2CCCCC2)cc1)c1ccc([N+](=O)[O-])o1 | 0.741
